# Measurements: PubChem BioAssay AID821 (SRMLSC, 2007)
# Active and inactive are the calls of the source.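 How the source made its calls: active means compounds whose fitted half-maximal concentration for reducing fibroblast viability is 100 µM or lower; inactive means the rest.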
# Assay: inhibition of LL 47 lung fibroblast growth, concentration-response curve, selectivity screen for endothelial cell growth inhibitor project, cellular system, ATP luminescence readout (AID 821);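 further: 100% = median of untreated cell-only wells and 0% = no luminescence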
# Conditions: LL 47 lung fibroblast viability, ATP luminescence; at 20 µM (top of the series)
# Summary of the method: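 assay system = LL 47 human lung fibroblasts | quantity = 1,150 cells per well | compound = dose series 0.039–20 µM final, 0.2% DMSO | incubation = overnight cell settling, then 72 h compound exposure at 37 °C | signal = CellTiter-Glo luminescence readout of viable cells | read-out basis = % viability versus median cell-only wells, four-parameter EC50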
row,SMILES,viability
1,CC1(C)CC(=O)c2cc(C(=O)NCc3ccco3)c(=O)n(-c3ccc(Cl)cc3)c2C1,105% (inactive)
2,O=C(Nc1nnc(-c2ccc3c(c2)OCCO3)o1)c1ccc(Cc2ccccc2)cc1,97.9% (inactive)
3,Cc1ccc(/C=C/C(=O)c2ccccc2)cc1,85.6% (inactive)
4,CC1CCCC(NC(=O)C2CCN(S(=O)(=O)N3CCC4(CC3)OCCO4)CC2)C1C (centres undefined),100% (inactive)
5,Cc1c(Cl)cccc1-c1ccc(/C=N/n2cnnc2)o1,98.9% (inactive)
6,COc1ccccc1N1CCN(CC(=O)c2c(C)[nH]c3cc(C)ccc23)CC1,86.8% (inactive)
7,COC(=O)c1ccc(NC(=O)Nc2ccc(F)c(Cl)c2)cc1,106% (inactive)
8,CC1(C)Nc2ccc(O)cc2-c2c1ssc2=S,92.1% (inactive)
9,O=C(Nc1ccc(Cl)c(Cl)c1)C1=Cc2ccccc2OC1,99.6% (inactive)
10,Cc1cccc(NC(=O)c2cc(NC(=O)c3ccco3)ccc2N2CCCCC2)c1,82.5% (inactive)
11,O=C(CCC1CCCC1)c1c(O)c2ccccc2oc1=O,93.9% (inactive)
12,CC(=O)Nc1ccc(S(=O)(=O)N2CCN(c3nc(NC4CCCC4)c4ccccc4n3)CC2)cc1,84.8% (inactive)
13,O=C(CN1CCN(S(=O)(=O)c2ccc(F)cc2)CC1)Nc1ccc2c(c1)OCO2,104% (inactive)
14,Cc1cccc(C)c1OCC(=O)N=Nc1c(O)[nH]c2ccc(Br)cc12,104% (inactive)
15,Cc1ccccc1N1C(=O)CC(Sc2nnc(-c3ccccc3)o2)C1=O (centres undefined),90.5% (inactive)
16,CCOc1cc(N2CCOCC2)c(OCC)cc1NC(=O)COc1ncnc2ccc(Br)cc12,100% (inactive)
17,O=C1CCCc2c1[nH]c1ccc(Br)cc21,107% (inactive)
18,COc1ccc(-c2cn3c(C)c(C(=O)Nc4cccc(NC(C)=O)c4)sc3n2)cc1,109% (inactive)
19,COc1cccc(-c2cc(C(=O)Nc3cc(C)n(Cc4ccc(Cl)cc4)n3)no2)c1,92% (inactive)
20,Cc1ccc(Cn2c(SCC(=O)Nc3cc(C)on3)nc3ccccc3c2=O)cc1,80.1% (inactive)
21,OC(C#Cc1ccccn1)c1cccs1 (centres undefined),98.2% (inactive)
22,CCCS(=O)(=O)N1CCC(C(=O)N2CCC3(CC2)OCCO3)CC1,97.5% (inactive)
23,CCN(CC)c1cc(C)c2cc(NC(=O)c3ccc(Br)o3)ccc2n1,93% (inactive)
24,CC(C)c1ccc(C2C3CSCC=C3C(C#N)=C(N)C2(C#N)C#N)cc1 (centres undefined),88.4% (inactive)

row,SMILES,viability
1,COc1ccc(CNC(=O)c2cc3c(C)nc4ccccc4c3o2)c(OC)c1,88.7% (inactive)
2,Cc1nc(Nc2ccc3c(c2)OCCO3)c2nnn(Cc3ccccc3Cl)c2n1,102% (inactive)
3,O=C(CCN1CCN(Cc2ccccc2)CC1)Nc1ccc(OCc2ccccc2)cc1,97.3% (inactive)
4,Cc1ccsc1/C=C/C1=Cc2c(sc(NC(=O)CSc3n[nH]c(N)n3)c2C#N)C(C)(C)C1,112% (inactive)
5,Cc1oc(-c2ccccc2F)nc1CN1CCC(C(=O)NCCC2=CCCCC2)CC1,83.4% (inactive)
6,COc1ccc(Cl)cc1N1CCN(CCNC(=O)Nc2ccccc2C)CC1,101% (inactive)
7,CCCc1ccc(Oc2c(-c3ccc(O)c(C)c3O)n[nH]c2C)cc1,97.3% (inactive)
8,CNC(=O)Cn1c(=O)n(C)c2ccccc21,107% (inactive)
9,CCCc1ccc(-c2cc(NC(=O)CSc3n[nH]c(N)n3)n(-c3ccccc3)n2)cc1,100% (inactive)
10,CC1CCN(S(=O)(=O)c2ccc(NC(=O)Cn3nnc(-c4ccccc4F)n3)cc2)CC1,90.8% (inactive)
11,CCOC(=O)c1cc2c(N)c(C(=O)c3cc(C#N)c(SC)nc3C)sc2nc1C,101% (inactive)
12,CC1CCC(C(=O)c2c(O)c3ccccc3oc2=O)CC1 (centres undefined),88.2% (inactive)
13,CC(=O)c1c(C)[nH]c(C(=O)CSc2nnc(-c3ccccc3)n2Cc2ccc3c(c2)OCO3)c1C,94.2% (inactive)
14,c1ccc2c(c1)oc1c(NCCCN3CCOCC3)ncnc12,95.2% (inactive)
15,CC(C)(C)c1ccc(-c2nnc(SCC(=O)O)n2N)cc1,103% (inactive)
16,Nc1c(S(=O)(=O)c2ccccc2)c2nc3ccccc3nc2n1/N=C/c1cccc(O)c1,94.2% (inactive)
17,Cc1cc(NC(=O)c2cccc(S(=O)(=O)N3CC(c4ccccc4)CC3=O)c2)no1 (centres undefined),98.4% (inactive)
18,CCCCCn1c(CN2CCN(c3cc(Cl)ccc3C)CC2)nc2c1c(=O)[nH]c(=O)n2C,81.2% (inactive)
19,OC(COc1ccc(Cl)c2ccccc12)CN1CCN(c2ccccn2)CC1 (centres undefined),109% (inactive)
20,Cc1cc(C)cc(OC(=O)CS(=O)c2ccc(C(F)(F)F)cc2[N+](=O)[O-])c1 (centres undefined),98.3% (inactive)
21,O=C(Nc1ccc2c(c1)CCC2)c1cnn2c1NC(c1ccco1)CC2C(F)(F)F (centres undefined),83.8% (inactive)
22,O=C1C2C3C=CC(CO)(O3)C2C(=O)N1c1ccccc1-c1ccccc1 (centres undefined),91.7% (inactive)
23,Cc1ccc2c(c1)c1c(n2CC(O)Cn2c(C)nc3ccccc32)CCCC1 (centres undefined),95.1% (inactive)
24,CCCCCCn1c(SCC(=O)c2c(N)n(C)c(=O)n(C)c2=O)nc2ccccc21,98.8% (inactive)

row,SMILES,viability
1,Cc1ccc(NC(=O)C(C)N2C(=O)c3ccccc3C2=O)cc1 (centres undefined),107% (inactive)
2,CCCC1(CCC)NC(=O)N(CC(=O)Nc2ccccc2OC)C1=O,92.2% (inactive)
3,CC(C)(C)NC(=O)c1cnn2c1NC(c1ccc(F)cc1)CC2C(F)(F)F (centres undefined),99% (inactive)
4,CC1CC(C)(C)CC2(C1)NC(=S)N(c1ccccc1)N2 (centres undefined),109% (inactive)
5,Oc1ccccc1NCC(O)Cn1ccc2ccccc21 (centres undefined),98.6% (inactive)
6,CCOC(=O)c1cnc(-n2nc(C)cc2C)nc1NCc1ccc2c(c1)OCO2,96.5% (inactive)
7,O=C(COc1nc2ccccc2nc1N1CCOCC1)N1CCc2ccccc21,95.5% (inactive)
8,CCCCCCCCOC(=O)C1=C(C)Nc2nnnn2C1c1cccs1 (centres undefined),117% (inactive)
9,CCC(C)NC(=O)c1c(N)n(/N=C/c2ccccn2)c2nc3ccccc3nc12 (centres undefined),116% (inactive)
10,CCCCCCn1c(N2CCN(c3ccccc3)CC2)nc2c1c(=O)n(C)c(=O)n2C,101% (inactive)
11,COc1ccc(Cl)cc1C(=O)n1nc(C)cc1C,101% (inactive)
12,COc1ccc(OC)c(C(=O)CSc2nnc(-c3ccc(OC)c(OC)c3)o2)c1,88.4% (inactive)
13,Cn1c(CNc2cccc(Cl)c2)nnc1SCC(=O)OC1CCCCC1,86.7% (inactive)
14,CN1CCN(C(=O)c2ccc(COc3ccc(Cl)cc3Cl)cc2)CC1,103% (inactive)
15,COc1ccc(-c2cc(C(=O)Nc3cc(C)n(Cc4ccc(Cl)cc4)n3)no2)cc1OC,102% (inactive)
16,CC(C)(C)C1CC=C2C(C#N)=C(N)C(C#N)(C#N)C(c3cccs3)C2C1 (centres undefined),94.4% (inactive)
17,C/C(=N\O)c1ccc2c3ccccc3n(C)c2c1,111% (inactive)
18,CN1CCN(c2ccccc2NC(=O)c2ccc(-c3ccc(Cl)cc3Cl)o2)CC1,88.2% (inactive)
19,O/N=C1\CC/C(=N\O)c2nn(-c3ccccc3Cl)nc21,87.3% (inactive)
20,N#CCc1nc2c3c4c(sc3ncn2n1)CCCC4,102% (inactive)
21,CCC(C)NC(=O)c1c(N)n(/N=C/c2cccnc2)c2nc3ccccc3nc12 (centres undefined),104% (inactive)
22,Clc1cnc(N/N=C/c2cccs2)c(Cl)c1,88.3% (inactive)
23,CCCn1c(Nc2nc3ccccc3n2C)nc2ccccc21,102% (inactive)
24,CCC(C)[C@@H](NC(=O)OC(C)(C)C)c1nnc(S(=O)(=O)Cc2cccc(C)c2)o1 (some centres undefined),91.4% (inactive)

row,SMILES,viability
1,COc1ccc2cc3cc(C(=O)NCCc4ccc(OC)c(OC)c4)oc3nc2c1,109% (inactive)
2,COc1cc2c(N3CCOCC3)cc(O)c(CC(=O)Nc3ccccc3)c2cc1OC,95.9% (inactive)
3,COc1ccc2[nH]c(=O)c(CN(C3CCCCC3)C(c3nnnn3Cc3ccco3)C(C)C)cc2c1 (centres undefined),83.2% (inactive)
4,O=C(CCC1COc2ccccc2O1)Nc1ccc(Cl)cn1 (centres undefined),95.5% (inactive)
5,COc1ccc(CNC(=O)C(C#N)c2nc3ccccc3nc2N2CCN(C)CC2)cc1 (centres undefined),97.9% (inactive)
6,Cc1cc(NC(=O)CSc2nc(C(C)C)nc3sc4c(c23)CCCC4)no1,93.6% (inactive)
7,Cc1c(CCOC(=O)C2C3CC4CC(C3)CC2C4)sc[n+]1CC(=O)c1ccc(Br)cc1 (centres undefined),93.4% (inactive)
8,COc1ccc(OC)c(-n2nnnc2SCC(=O)Nc2ccc3c(c2)OCCO3)c1,103% (inactive)
9,Cc1ccc2[nH]c3c(c2c1)CCC3=O,110% (inactive)
10,COc1ccc(OC)c(S(=O)(=O)N(C)CC(=O)N2CCN(c3ccc(F)cc3)CC2)c1,106% (inactive)
11,Cc1c(CN(C)C(=O)c2sc3cc(Cl)ccc3c2Cl)cnn1C,94.6% (inactive)
12,CCOc1ccc(NC(=O)c2cc3n(n2)C(C(F)(F)F)CC(c2ccco2)N3)cc1 (centres undefined),106% (inactive)
13,CCOc1cc(C(=O)CSc2nnc(CNc3ccc(Cl)cc3)o2)ccc1NC(=O)CC,96% (inactive)
14,CNC(=O)c1ccc(-c2sc3nc(N4CCOCC4)c4c(c3c2N)CCCC4)o1,90.4% (inactive)
15,CCOC(=O)c1c(OCC)[nH]c2c1cc(O)c1ccccc12,117% (inactive)
16,CC(Nc1nc(N2CCN(S(C)(=O)=O)CC2)nc2ccccc12)c1ccccc1 (centres undefined),92.9% (inactive)
17,N#C/C(=C/c1ccc(N2CCCCCC2)o1)c1ccc(Cl)cc1,100% (inactive)
18,CC(C)OC(=O)NCCOC(=O)Nc1cccc(Cl)c1,103% (inactive)
19,Cc1nc2ccccc2n1CCc1nc2c3ccccc3nc(SCC(=O)NCc3ccco3)n2n1,101% (inactive)
20,O=C(Nc1ccccc1)c1cccc(-c2nnc(-c3ccccc3)o2)c1,102% (inactive)
21,CCOC(=O)c1sc(NC(=O)CSc2nnnn2-c2ccc(C)c(C)c2)nc1C,83.3% (inactive)
22,Nc1nc(-c2ccccc2)cc(-c2ccccc2O)n1,104% (inactive)
